Converted amounts (≈) assume the structure as drawn.
How the values were obtained:
[1] = test system: Trypanosoma brucei rhodesiense; experiment: Antiparasitic activity against Trypanosoma brucei rhodesiense STIB900 bloodstream forms assessed as reduction in cell viability after 70 hrs by alamar blue assay; format: functional, organism-based
L6 = experiment: Cytotoxicity against in rat L6 cells assessed as reduction in cell viability after 70 hrs by alamar blue assay; format: cell-based; conditions: L6, 70 h
Procedure, shortened: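 L-6 rat skeletal myoblasts seeded at 4×10^4/mL. 37 °C, 5% CO2, 70 h, then resazurin viability read by fluorescence after 2–4 h. IC50 from sigmoidal inhibition curves.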

Lymphocyte [2] = experiment: Genotoxicity in human lymphocytes assessed as micronucleated binucleate cells level at […] incubated for 20 hrs measured post 28 hrs recovery in absence of rat liver S9 fraction (reference value: 0.3%); format: toxicity, cell-based
Lymphocyte [3] = experiment: Genotoxicity in human lymphocytes assessed as micronucleated binucleate cells level at 5 ug/mL incubated for 20 hrs measured post 28 hrs recovery in absence of rat liver S9 fraction (reference value: 0.4%); format: toxicity, cell-based
Procedure, shortened: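 Cultures were PHA-stimulated pooled female donor whole-blood lymphocytes, grown 48 h at 37 °C before treatment, with cytochalasin-B 6 µg/mL added at treatment. Without S9, exposure was 20 h with 28 h recovery. With rat S9, exposure was 3 h with 45 h recovery. Micronucleated binucleate cells were scored at 1000 per replicate on Giemsa-stained slides.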

[4] = Redox potential of the compound assessed as one electron redox potential by pulse radiolysis method; format: physicochemical
Lymphocyte [5] = experiment: Genotoxicity in human lymphocytes assessed as micronucleated binucleate cells level at 0.03 ug/mL incubated for 24 hrs measured under no recovery condition in absence of rat liver S9 fraction (reference value: 0.50%); format: toxicity, cell-based
[6] = Trypanosoma brucei, STIB900, 70 h, read-out: IC50

Question: For `O=[N+]([O-])c1cn(-c2ccccc2Cl)cn1`, which IC50 [1] is on record?
Answer: Its IC50 is “Not Active”.

Question: With `O=[N+]([O-])c1cn(-c2ccccc2Br)cn1` as the compound, how does the IC50 [1] read?
Answer: The IC50 was “Not Active”.

Question: With `O=[N+]([O-])c1cn(-c2ccc(F)cc2F)cn1` as the compound, how does the IC50 [1] read?
Answer: Its IC50 is “Not Active”.

Question: For `O=[N+]([O-])c1cn(-c2c(F)cccc2F)cn1`, which IC50 [1] is on record?
Answer: Its IC50 is “Not Active”.

Question: Which IC50 [1] does the source give for `O=[N+]([O-])c1cn(-c2ccc(Cl)cc2Cl)cn1` here?
Answer: Its IC50 is “Not Active”.

Question: Which IC50 [1] does the source give for `O=[N+]([O-])c1cn(-c2cc(Cl)ccc2Cl)cn1` here?
Answer: Its IC50 is “Not Active”.

Question: Which IC50 [1] does the source give for `Cc1ccc(-n2cnc([N+](=O)[O-])c2)c(Br)c1` here?
Answer: Its IC50 is “Not Active”.

Question: Which IC50 [1] does the source give for `Cc1ccc(-n2cnc([N+](=O)[O-])c2)c(C)c1` here?
Answer: Its IC50 is “Not Active”.

Question: With `COc1ccc(-n2cnc([N+](=O)[O-])c2)c(OC)c1` as the compound, how does the IC50 [1] read?
Answer: The IC50 was “Not Active”.

Question: For `COc1ccc(-n2cnc([N+](=O)[O-])c2)cc1OC`, which IC50 [1] is on record?
Answer: The IC50 was “Not Active”.

Question: Which results are given for `O=[N+]([O-])c1cn(-c2ccc3c(c2)OCO3)cn1`?
Answer: IC50 [1, 6]: 940 nM; IC50 (L6): > 90 µg/mL

Question: With `O=[N+]([O-])c1cc[n+]([O-])c2ccccc12` [4-NITROQUINOLINE-1-OXIDE] as the compound, how does the Activity (Lymphocyte [2]) read?
Answer: The Activity was 4.8%.

Question: And the Activity (Lymphocyte [3])?
Answer: Its Activity is 3.5%.

Question: Which IC50 [1, 6] does the source give for `NCCCC(N)(C(=O)O)C(F)F` (configuration not stated) [EFLORNITHINE] here?
Answer: Its IC50 is 3800 nM.

Question: And the IC50 (L6)?
Answer: Its IC50 is 12 µg/mL (≈ 65.9 µM).

Question: For `CSc1ccc(OCc2ncc([N+](=O)[O-])n2C)cc1` [FEXINIDAZOLE], which IC50 [1, 6] is on record?
Answer: Its IC50 is 2570 nM.

Question: And the IC50 (L6)?
Answer: Its IC50 is > 90 µg/mL.

Question: And the Activity [4]?
Answer: Its Activity is -511 mV.

Question: With `Nc1nc(N)nc(Nc2ccc([As]3SCC(CO)S3)cc2)n1` (configuration not stated) [MELARSOPROL] as the compound, how does the IC50 (L6) read?
Answer: The IC50 was 1.3 µg/mL.

Question: With `Cc1ncc([N+](=O)[O-])n1CCO` [METRONIDAZOLE] as the compound, how does the Activity [4] read?
Answer: The Activity was -516 mV.

Question: Which Activity (Lymphocyte [5]) does the source give for `CC[C@]1(O)C[C@@H]2CN(CCc3c([nH]c4ccccc34)[C@@](C(=O)OC)(c3cc4c(cc3OC)N(C)[C@H]3[C@@](O)(C(=O)OC)[C@H](OC(C)=O)[C@]5(CC)C=CCN6CC[C@]43[C@@H]65)C2)C1` [VINBLASTINE] here?
Answer: Its Activity is 6.06%.

Source: ChEMBL document CHEMBL2150875, “1-Aryl-4-nitro-1H-imidazoles, a new promising series for the treatment of human African trypanosomiasis” (Eur J Med Chem, 2011)
